Results: ChEMBL document CHEMBL1926618, “Homosecoiridoids from the flower buds of Lonicera japonica” (2011)
Active and inactive are the calls of the source. The calls are words filed in the database; no cut-off is given here.

Tests used:
[1] = Antiinflammatory activity in rat polymorphonuclear leukocytes assessed as inhibition of platelet-activating factor-induced glucuronidase release at 10 uM preincubated for 15 mins before challenge by spectrophotometry; format: functional
A549 = test: Cytotoxicity against human A549 cells at 10 uM after 96 hrs by MTT assay; format: functional, cell-based
BGC-823 = test: Cytotoxicity against human BGC823 cells at 10 uM after 96 hrs by MTT assay; format: functional, cell-based
MCF7 = test: Cytotoxicity against human MCF7 cells at 10 uM after 96 hrs by MTT assay; format: functional, cell-based
Bel-7402 = test: Cytotoxicity against human Bel7402 cells at 10 uM after 96 hrs by MTT assay; format: functional, cell-based
KETR3 = test: Cytotoxicity against human Ketr3 cells at 10 uM after 96 hrs by MTT assay; format: functional, cell-based
HCT-8 = test: Cytotoxicity against human HCT8 cells at 10 uM after 96 hrs by MTT assay; format: functional, cell-based
PC-12 = test: Neuroprotective activity against glutamate-induced neurotoxicity in rat PC12 cells at 10 uM preincubated for 24 hrs prior challenge measured after 24 hrs by MTT assay; format: functional, cell-based
Liver microsomes = test: Antioxidant activity against Fe2+-cystine induced lipid peroxidation in rat liver microsomes at 10 uM; format: functional; settings: Microsome
[2] = biological target: T1, Tyrosine-protein phosphatase non-receptor type 1 (Homo sapiens) (UniProt P18031); test: Inhibition of GST-tagged human PTP1B PTPase activity using p-NPP as substrate at 10 uM after 10 mins by spectrophotometry
T1 sequence (whole entry): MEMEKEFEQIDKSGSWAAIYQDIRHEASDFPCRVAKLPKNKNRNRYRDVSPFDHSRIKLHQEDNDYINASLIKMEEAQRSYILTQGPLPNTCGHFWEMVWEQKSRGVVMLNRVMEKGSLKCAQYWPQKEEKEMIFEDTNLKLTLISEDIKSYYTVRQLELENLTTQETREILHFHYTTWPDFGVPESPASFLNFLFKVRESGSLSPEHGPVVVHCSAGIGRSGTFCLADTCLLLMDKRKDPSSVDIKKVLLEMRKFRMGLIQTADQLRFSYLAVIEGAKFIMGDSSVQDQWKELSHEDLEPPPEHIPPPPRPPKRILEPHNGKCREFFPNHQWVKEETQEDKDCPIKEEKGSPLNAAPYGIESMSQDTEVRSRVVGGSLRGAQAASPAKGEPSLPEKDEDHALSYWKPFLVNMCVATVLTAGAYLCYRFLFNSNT

[3] = system: Human immunodeficiency virus 1; test: Antiviral activity against HIV1 infected in 293T cells at 10 uM pretreated for 15 mins prior infection measured after 48 hrs by luciferase reporter gene assay; format: functional, organism-based
[4] = biological target: Signal transducer and activator of transcription 3 (Homo sapiens) (UniProt P40763); test: Inhibition of STAT-3 activity in HELF cells at 10 uM; format: cell-based
How it was run: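 HELF cells grown in DMEM with 10% FCS under humidified 5% CO2, transfected with pSTAT-3-TA-luc firefly luciferase reporter plasmid by lipofectamine 2000. After 24 h, treated in 5% FBS with compound or DMSO for 24 h. Luciferase activity read in cell lysates by luminometer; activity expressed relative to DMSO-treated transfected cells set at 100%.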

Sequence of Signal transducer and activator of transcription 3 (Homo sapiens) (P40763 whole entry): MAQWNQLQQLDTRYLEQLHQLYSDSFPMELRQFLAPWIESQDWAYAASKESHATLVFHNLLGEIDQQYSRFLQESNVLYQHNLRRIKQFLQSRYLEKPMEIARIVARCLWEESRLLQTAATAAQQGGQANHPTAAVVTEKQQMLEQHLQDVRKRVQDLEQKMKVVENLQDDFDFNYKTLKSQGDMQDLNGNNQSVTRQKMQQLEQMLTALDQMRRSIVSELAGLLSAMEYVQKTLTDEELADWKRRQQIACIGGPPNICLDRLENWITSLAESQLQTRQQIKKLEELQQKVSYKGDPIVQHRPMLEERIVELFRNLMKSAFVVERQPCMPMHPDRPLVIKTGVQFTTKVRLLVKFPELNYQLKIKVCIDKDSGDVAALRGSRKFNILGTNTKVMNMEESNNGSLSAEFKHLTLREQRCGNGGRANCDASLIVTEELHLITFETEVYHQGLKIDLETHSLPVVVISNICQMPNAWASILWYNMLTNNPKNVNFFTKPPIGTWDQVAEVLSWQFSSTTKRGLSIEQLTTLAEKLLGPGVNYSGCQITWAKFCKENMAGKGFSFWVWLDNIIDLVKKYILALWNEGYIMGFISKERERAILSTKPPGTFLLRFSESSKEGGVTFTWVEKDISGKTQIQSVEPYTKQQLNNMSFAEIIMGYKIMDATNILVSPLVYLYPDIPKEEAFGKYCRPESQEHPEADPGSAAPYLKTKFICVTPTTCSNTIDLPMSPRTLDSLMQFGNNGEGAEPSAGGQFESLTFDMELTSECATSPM

SMILES | inhibition at 10 µM [1] [%] | Activity (A549) | Activity (BGC-823) | Activity (MCF7) | Activity (Bel-7402) | Activity (KETR3) | Activity (HCT-8) | Activity (PC-12) | Activity (Liver microsomes) | inhibition [2] | Activity [3] | inhibition [4] [%]
C=C[C@H]1[C@H](O[C@@H]2O[C@H](CO)[C@@H](O)[C@H](O)[C@H]2O)OC=C(C(=O)O)[C@H]1/C=C/c1cc(C(=O)[O-])c[n+](CCCC(=O)O)c1 [DEMETHYL LONIJAPOSIDE A] | < 30 | inactive | inactive | inactive | inactive | inactive | inactive | inactive | inactive | inactive | inactive | 
C[C@@H]1C(=O)O[C@H]2[C@H](O)[C@@]34[C@H]5C[C@@H](C(C)(C)C)[C@]36[C@@H](OC(=O)[C@@H]6O)O[C@@]4(C(=O)O5)[C@@]12O [GINKOLIDE B] | 84.3 |  |  |  |  |  |  |  |  |  |  | 
C=C[C@H]1[C@H](O[C@@H]2O[C@H](CO)[C@@H](O)[C@H](O)[C@H]2O)OC=C(C(=O)OC)[C@H]1/C=C/c1cc(C(=O)[O-])c[n+](CC)c1 [LONIJAPOSIDE E] | < 30 | inactive | inactive | inactive | inactive | inactive | inactive | inactive | inactive | inactive | inactive | 
C=C[C@H]1[C@H](O[C@@H]2O[C@H](CO)[C@@H](O)[C@H](O)[C@H]2O)OC=C(C(=O)O)[C@H]1/C=C/c1cc(C(=O)[O-])c[n+](CC)c1 [LONIJAPOSIDE F] | 87.6 | inactive | inactive | inactive | inactive | inactive | inactive | inactive | inactive | inactive | inactive | 
C=C[C@H]1[C@H](O[C@@H]2O[C@H](CO)[C@@H](O)[C@H](O)[C@H]2O)OC=C(C(=O)OC)[C@H]1/C=C/c1cc(C(=O)[O-])c[n+](C)c1 [LONIJAPOSIDE G] | < 30 | inactive | inactive | inactive | inactive | inactive | inactive | inactive | inactive | inactive | inactive | 
C=C[C@@H]1/C(=C\Cc2cc(C(=O)[O-])c[n+](CCCC(=O)O)c2)C(C(=O)OC)=CO[C@H]1O[C@@H]1O[C@H](CO)[C@@H](O)[C@H](O)[C@H]1O [LONIJAPOSIDE H] | 68.6 | inactive | inactive | inactive | inactive | inactive | inactive | inactive | inactive | inactive | inactive | 
C=C[C@H]1[C@H](O[C@@H]2O[C@H](CO)[C@@H](O)[C@H](O)[C@H]2O)OC=C(C(=O)[O-])[C@H]1/C=C/c1ccc[n+](CCO)c1 [LONIJAPOSIDE I] | 72.1 | inactive | inactive | inactive | inactive | inactive | inactive | inactive | inactive | inactive | inactive | 
C=C[C@H]1[C@H](O[C@@H]2O[C@H](CO)[C@@H](O)[C@H](O)[C@H]2O)OC=C(C(=O)OC)[C@H]1/C=C/c1ccc[n+](CCO)c1 [LONIJAPOSIDE J] | < 30 | inactive | inactive | inactive | inactive | inactive | inactive | inactive | inactive | inactive | inactive | 
C=C[C@H]1[C@H](O[C@@H]2O[C@H](CO)[C@@H](O)[C@H](O)[C@H]2O)OC=C(C(=O)[O-])[C@H]1/C=C/c1ccc[n+](CC(=O)O)c1 [LONIJAPOSIDE K] | 54.6 | inactive | inactive | inactive | inactive | inactive | inactive | inactive | inactive | inactive | inactive | 
C=C[C@H]1[C@H](O[C@@H]2O[C@H](CO)[C@@H](O)[C@H](O)[C@H]2O)OC=C(C(=O)[O-])[C@H]1/C=C/c1ccc[n+](CCC(=O)O)c1 [LONIJAPOSIDE L] | < 30 | inactive | inactive | inactive | inactive | inactive | inactive | inactive | inactive | inactive | inactive | 
C=C[C@H]1[C@H](O[C@@H]2O[C@H](CO)[C@@H](O)[C@H](O)[C@H]2O)OC=C(C(=O)[O-])[C@H]1/C=C/c1ccc[n+](CCCC(=O)O)c1 [LONIJAPOSIDE M] | < 30 | inactive | inactive | inactive | inactive | inactive | inactive | inactive | inactive | inactive | inactive | 
C=C[C@H]1[C@H](O[C@@H]2O[C@H](CO)[C@@H](O)[C@H](O)[C@H]2O)OC=C(C(=O)OC)[C@H]1/C=C/c1ccc[n+](CCCC(=O)[O-])c1 [LONIJAPOSIDE N] | < 30 | inactive | inactive | inactive | inactive | inactive | inactive | inactive | inactive | inactive | inactive | 
O=C(O)C1=CO[C@@H](O[C@@H]2O[C@H](CO)[C@@H](O)[C@H](O)[C@H]2O)[C@H]2[C@@H]1C[C@@H]1C[C@H]2OC=C1c1ccccc1 [LONIPHENYRUVIRIDOSIDE A] | < 30 | inactive | inactive | inactive | inactive | inactive | inactive | inactive | inactive | inactive | inactive | 45.7
C=C[C@H]1[C@H](O[C@@H]2O[C@H](CO)[C@@H](O)[C@H](O)[C@H]2O)OC=C2C(=O)O[C@@H](/C(=C(/O)C(=O)O)c3ccccc3)C[C@H]21 [LONIPHENYRUVIRIDOSIDE B] | < 30 | inactive | inactive | inactive | inactive | inactive | inactive | inactive | inactive | inactive | inactive | 25.8
C=C[C@H]1[C@H](O[C@@H]2O[C@H](CO)[C@@H](O)[C@H](O)[C@H]2O)OC=C2C(=O)O[C@H](/C(=C(/O)C(=O)O)c3ccccc3)C[C@@H]21 [LONIPHENYRUVIRIDOSIDE C] | < 30 | inactive | inactive | inactive | inactive | inactive | inactive | inactive | inactive | inactive | inactive | 30.9
